Compound activity (PubChem BioAssay)
HKDC1 inhibitor: HKDC1 hexokinase inhibitors, primary screen, biochemical, fluorescence, uHTS; Q2TB90; recombinant HKDC1, G6PDH/diaphorase resazurin coupled fluorescence; inhibition, % at 20 µM; actives 0.16% (n = 340,000); AID 493160, 2011;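 active means inhibition above about 35% when tested at 20 µM, limit read from the data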;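 further: plate controls were DMSO wells with enzyme for no effect and DMSO wells lacking enzyme for full effect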
Target sequence (Q2TB90 whole entry, looked up): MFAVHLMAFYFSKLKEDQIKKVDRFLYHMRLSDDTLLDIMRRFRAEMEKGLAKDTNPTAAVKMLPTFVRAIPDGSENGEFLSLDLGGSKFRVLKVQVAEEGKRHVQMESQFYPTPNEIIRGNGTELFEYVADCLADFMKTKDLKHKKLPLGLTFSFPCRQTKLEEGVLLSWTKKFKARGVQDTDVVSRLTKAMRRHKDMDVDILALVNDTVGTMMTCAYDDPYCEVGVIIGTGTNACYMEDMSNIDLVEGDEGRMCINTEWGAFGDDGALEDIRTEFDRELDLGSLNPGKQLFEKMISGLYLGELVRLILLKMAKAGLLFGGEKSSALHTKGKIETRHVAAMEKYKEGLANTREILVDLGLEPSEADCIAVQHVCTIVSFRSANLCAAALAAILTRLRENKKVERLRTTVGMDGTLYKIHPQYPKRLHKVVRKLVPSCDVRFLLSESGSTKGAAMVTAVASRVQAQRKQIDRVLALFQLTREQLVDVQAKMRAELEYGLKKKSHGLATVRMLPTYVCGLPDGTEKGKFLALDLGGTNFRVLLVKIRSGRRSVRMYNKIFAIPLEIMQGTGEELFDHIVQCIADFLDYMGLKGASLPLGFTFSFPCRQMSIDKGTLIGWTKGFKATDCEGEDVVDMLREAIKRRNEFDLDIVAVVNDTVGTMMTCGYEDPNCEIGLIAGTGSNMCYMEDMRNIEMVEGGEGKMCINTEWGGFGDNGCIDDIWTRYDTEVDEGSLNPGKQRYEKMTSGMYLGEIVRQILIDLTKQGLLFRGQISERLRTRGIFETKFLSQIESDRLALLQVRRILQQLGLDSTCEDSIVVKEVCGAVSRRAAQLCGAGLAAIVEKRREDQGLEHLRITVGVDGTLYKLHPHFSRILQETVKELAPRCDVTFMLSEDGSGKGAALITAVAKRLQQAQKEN
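Test system: recombinant HKDC1 (HK5) hexokinase enzyme, produced in-house; Amount: enzyme 5 µg/mL final; Buffer or medium: Tris pH 8.0 buffer with MgCl2, Tween-20, BSA, BME; Reagent: glucose and ATP substrates; Doses: 20 µM test compound, 1% DMSO; Incubation: 90 min reaction incubation at room temperature, dark; Detection: resorufin fluorescence at 613 nm.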
PfG6PD inh: PfG6PD enzyme inhibitors, primary screen, biochemical, fluorescence intensity, uHTS; glucose-6-phosphate dehydrogenase-6-phosphogluconolactonase (Plasmodium falciparum 3D7); PfGluPho enzyme, NADPH resazurin-diaphorase fluorescence; inhibition, % at 20 µM; actives 0.78% (n = 350,000); AID 504690, 2011;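 active means inhibition reaching at least a set limit at 20 µM in the primary screen, cut at about 59% in these data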;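 further: 0% = DMSO wells with substrate and 100% = DMSO wells lacking glucose-6-phosphate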
Diaph act CS: compounds boosting diaphorase resazurin reduction – biochemical, uHTS, resorufin fluorescence, counter-screen for diaphorase-coupled primary assays, primary screen. actives 0.005% (n = 190,000). activation factor at 20 µM. Diaphorase/resazurin coupled assay, 16 min; active compounds read high; 1 = vehicle wells, 0 = NADH-free wells;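 active means diaphorase activity raised at least twofold by the compound at 20 µM; inactive means activation factor below 2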
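Material: purified diaphorase enzyme from Clostridium kluyveri / Medium: HEPES pH 7.4 buffer with MgCl2 and Tween 20 / Schedule: enzyme reaction of 16 min at room temperature / Measured by: resorufin fluorescence, excitation 544 nm, emission 590 nm / Evaluation: rise in resorufin formation, marking diaphorase activation or chemical reduction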
G6PDH counter: L. mesenteroides G6PDH inhibitors, counter-screen for G6PDH-coupled screening assays, biochemical, Leuconostoc mesenteroides enzyme; Purified L. mesenteroides G6PDH, diaphorase/resazurin coupled fluorescence, 45 min; glucose-6-phosphate dehydrogenase [Leuconostoc mesenteroides]; inhibition, % at 5 µM; AID 1020, 2008; actives 0.12% (n = 200,000); in the data active means inhibition above about 50%
Diaph inh CS: diaphorase inhibitors and chemical oxidizers, primary screen, counter-screen for diaphorase-coupled primary assays, biochemical, uHTS, resorufin fluorescence; diaphorase resazurin-to-resorufin fluorescence, NADH, 16 min; bacterial (C. kluyveri) enzyme, not human; inhibition, % at 20 µM; actives 0.69% (n = 190,000);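 active means primary screen inhibition at 20 µM above a set limit, cut at about 50% in these data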;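 further: plate controls were DMSO with full reaction for no effect and wells lacking NADH for full effect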
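Benchmarks: positive control wells lacking NADH, neutral wells with DMSO only. System: bacterial diaphorase enzyme (C. kluyveri). Input: 0.14 U/mL diaphorase, enzyme working solution. Detection: resorufin fluorescence, excitation 544 nm, emission 590 nm. Times: 16-min room-temperature incubation before reading.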
Numbers without * were called inactive; . = no result given. Sampled rows, rich in hits. Any-hit rate of the full collection: about 1.3%.

SMILES	HKDC1 inhibitor	PfG6PD inh	Diaph act CS	G6PDH counter	Diaph inh CS
S=c1[nH]ncn2c1cc1oc3ccccc3c12	-2.9	17.5	0.5	5.9	50.8*
COc1ccc(C2CC(=O)N3CN(c4ccccc4F)CSC3=C2C#N)cc1OC (stereo not drawn)	8.1	68.3*	0.5	10.8	52.8*
O=C(O)CSc1nnc(-c2ccccc2Br)n1-c1cccc(C(F)(F)F)c1	-14.0	7.5	0.9	-2.0	6.3
COc1cc(C(=O)Oc2c(CN3CCOCC3)cc(Cl)c3cccnc23)cc(OC)c1OC	2.2	11.1	0.4	37.7	58.1*
CC(C)OC(=O)N(C)C[C@H]1OCc2cnnn2CCCC(=O)N([C@H](C)CO)C[C@H]1C	.	-18.7	.	.	.
COc1cccc(C=NNC(=O)CCCC(=O)NN=Cc2cccc(OC)c2)c1	-3.6	13.9	.	.	.
O=C(CS(=O)(=O)c1c[nH]c2ccccc12)Nc1ccc(F)cc1	-4.2	10.9	.	.	.
NC(=S)Nc1ccc2cn[nH]c2c1	-3.5	5.5	0.9	4.9	8.5
Nc1nonc1-c1nc2ccccc2n1CC(=O)N/N=C/c1ccc(-c2cccc(C(=O)O)c2)o1	5.8	-13.1	0.5	-6.2	52.1*
COc1ccc(OC)c(C2CC(=O)N3CN(c4ccccc4)CSC3=C2C#N)c1 (stereo not drawn)	12.1	80.8*	0.6	9.9	37.6
Cc1cc2oc(=O)cc(-c3cc4ccccc4o3)c2cc1O	10.2	19.0	.	.	.
O=C1c2sc3nc4n(c(=O)c3c2CCC1Br)CCCCC4 (stereo not drawn)	9.4	79.9*	0.4	10.0	62.5*
C=C1CCN(C(CC(C)C)C(=O)OC)S(=O)(=O)c2ccccc21 (stereo not drawn)	2.6	0.2	.	.	.
Cc1ccc(C(NC(=O)C(C)C)c2cc([N+](=O)[O-])c3cccnc3c2O)cc1 (stereo not drawn)	5.5	19.3	0.6	52.9*	39.3
O=C1C(Nc2cccc(O)c2)=C(N2CCCCC2)C(=O)c2ccccc21	18.4	52.5	0.9	58.6*	10.0
O=C(NC1CC1)C(=O)c1c[nH]c2ccccc12	-3.0	3.1	.	.	.
COc1ccc(N(C)S(=O)(=O)c2cccc(C(=O)OCC(=O)Nc3cc(C)ccc3OC)c2)cc1	.	8.5	.	.	.
O=C(Nc1cccc(N=Cc2cc(Br)cc(Br)c2O)c1)c1ccco1	18.1	31.6	0.4	39.4	55.0*
COCC(C)N1C(=O)Cc2c1nc(N)c1c(N)nc(N3CCN(c4ccccc4F)CC3)c(C#N)c21 (stereo not drawn)	9.9	5.4	0.4	1.8	60.2*
Cc1ccc(/C=C2/Sc3ccc(C(=O)NCCN4CCOCC4)cc3NC2=O)cc1	-1.5	-7.3	.	.	.
CCCCC[C@@H]1C=C(C(=O)O)[C@H](c2ccc3c(c2)OCO3)N1S(=O)(=O)c1ccc(C)cc1	0.3	-18.4	.	.	.
CCN(CC)C(CNC(=O)CSc1nnnn1-c1c(C)cccc1C)c1ccco1 (stereo not drawn)	3.9	-5.3	.	.	.
Cc1ccccc1NC(=O)c1sc2nc3c(c(-c4ccco4)c2c1N)CCC3	5.7	12.9	0.5	6.3	52.7*
Cc1coc2c1C(=O)C(=O)c1c-2ccc2c(C)cccc12	29.7	63.7*	.	.	.
O=C(O)c1ccc(-c2sc(Nc3ccccc3)n[n+]2-c2ccc(F)cc2)cc1	-4.9	12.4	.	.	.
Cn1cc(S(=O)(=O)N2CCNCC2)cc1C(N)=O	-5.0	-17.0	.	.	.
O=C(CSc1nc(=O)n2ccccc2n1)OCc1ccccc1	0.0	6.9	.	.	.
Cc1ccc(C)c(CN2C(=O)COc3ccccc32)c1	-4.1	-1.0	.	.	.
COc1cccc(-c2c(C(=O)N/N=C/c3cccs3)nnn2-c2nonc2N)c1	11.1	59.1*	.	.	.
CN(C)CCCN(C(=O)c1ccc(S(=O)(=O)N2CCCCCC2)cc1)c1nc2c(F)cc(F)cc2s1	3.9	-11.2	.	.	.
